Results as given in ChEMBL document CHEMBL3774327, “Design, synthesis, and analysis of antagonists of GPR55: Piperidine-substituted 1,3,4-oxadiazol-2-ones” (Bioorg Med Chem Lett, 2016).
pIC50: −log10 of the molar value. Values belong to the compound of their own block, whether it stands above or below them.

Assays:
Type in all cases: cell-based
[1] = Antagonist activity at HA-epitope tagged GRP55E expressed with GFP-tagged beta-arr2 in human U2OS cells assessed as LPI-stimulated redistribution of beta-arr2 preincubated for 15 mins by beta-arrestin translocation assay
[2] = molecular target: G-protein coupled receptor 55 (Homo sapiens, UniProt Q9Y2T6); assay: Antagonist activity at beta-galactosidase fragment-fused GRP55 (unknown origin) over-expressed with N-terminal deletion beta-galactosidase mutant-tagged beta-arr2 in […] cells assessed as inhibition of LPI induced beta-arrestin activity preincubated for 30 mins by PathHunter chemiluminescent complementation assay; settings: cho-k1; for pIC50: read-out: IC50
In short: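 Inhibition of LPI-induced β-arrestin activity was quantitated by chemiluminescence. Concentration-response curves were run in triplicate against 6 μM LPI, and IC50 was derived with 95% confidence intervals.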

[3] = Antagonist activity at GRP55E (unknown origin) over-expressed with GFP-tagged beta-arr2 in human U2OS cells assessed as inhibition of LPI induced beta-arrestin recruitment preincubated for 30 mins by beta-arrestin recruitment assay

Sequence of G-protein coupled receptor 55 (Q9Y2T6 whole entry, looked up, stated change not applied, the tested form may be a part): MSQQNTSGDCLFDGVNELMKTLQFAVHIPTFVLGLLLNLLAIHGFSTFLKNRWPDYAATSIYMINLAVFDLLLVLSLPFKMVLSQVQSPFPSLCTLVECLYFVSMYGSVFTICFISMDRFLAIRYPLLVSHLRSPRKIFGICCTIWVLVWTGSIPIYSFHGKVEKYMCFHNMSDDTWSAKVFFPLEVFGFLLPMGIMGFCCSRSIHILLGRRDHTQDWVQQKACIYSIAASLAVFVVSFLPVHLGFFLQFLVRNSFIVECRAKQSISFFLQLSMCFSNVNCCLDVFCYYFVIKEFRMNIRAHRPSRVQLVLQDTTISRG

pIC50 [1]: 6.15
Compound: Cc1nc(N2CCN(C(=O)c3ccco3)CC2)c2c3c(sc2n1)CCCC3

IC50 [2]: ND(Insoluble)
Compound: COc1ccc(C2(C(=O)N3CCC(n4nc(-c5ccccc5)oc4=O)CC3)CC2)cc1

pIC50 [2]: 4.92
Compound: O=C(N1CCC(n2nc(-c3ccccc3)oc2=O)CC1)C1(c2ccccc2)CC1

pIC50 [3]: < 4.82
Compound: O=C(N1CCC(n2nc(-c3cccs3)oc2=O)CC1)C1(c2ccccc2)CC1

pIC50 [1]: 5.96
Compound: Cc1ccc(C2(C(=O)N3CCC(n4nc(-c5ccccc5)oc4=O)CC3)CC2)cc1

pIC50 [2]: 5.60
Compound: O=C(N1CCC(n2nc(-c3ccccc3)oc2=O)CC1)C1(c2ccc(Cl)cc2Cl)CC1

pIC50 [2]: 6.38
Compound: O=C(N1CCC(n2nc(-c3cccnc3)oc2=O)CC1)C1(c2ccccc2)CC1

pIC50 [2]: 6.11
Compound: Cc1ccc(C2(C(=O)N3CCC(n4nc(-c5ccccc5)oc4=O)CC3)CC2(C)C)cc1 (racemic)

pIC50 [2]: 5.15
Compound: COc1ccc(-c2nn(C3CCN(C(=O)C4(c5ccccc5)CC4)CC3)c(=O)o2)cc1

pIC50 [3]: < 4.82
Compound: O=C(N1CCC(n2nc(-c3ccco3)oc2=O)CC1)C1(c2ccccc2)CC1

pIC50 [1]: 6.66
Compound: Cc1cc(C)c2nc(-c3ccccn3)cc(C(=O)Nc3ccc(S(=O)(=O)Nc4onc(C)c4C)cc3)c2c1

IC50 [2]: ND(Insoluble)
Compound: COc1ccc(-c2nn(C3CCN(C(=O)C4(c5ccc(OC)cc5)CC4)CC3)c(=O)o2)cc1

IC50 [2]: ND(Insoluble)
Compound: O=C(N1CCC(n2nc(-c3ccc(C(F)(F)F)cc3)oc2=O)CC1)C1(c2ccccc2)CC1

pIC50 [2]: 5.74
Compound: COc1ccc(C2(C(=O)N3CCC(n4nc(-c5ccc(C(F)(F)F)cc5)oc4=O)CC3)CC2)cc1

pIC50 [3]: < 4.82
Compound: O=C(c1cccc2ccccc12)N1CCC(n2nc(-c3ccccc3)oc2=O)CC1

pIC50 [3]: < 4.82
Compound: O=C(N1CCC(n2nc(-c3cccc(C(F)(F)F)c3)oc2=O)CC1)C1(c2ccccc2)CC1

pIC50 [2]: 6.19
Compound: O=C(N1CCC(n2nc(-c3ccccc3)oc2=O)CC1)C1(c2ccc(Cl)cc2)CC1
